The text below walks through data of ChEMBL document CHEMBL4513216, “Probing the Open Global Health Chemical Diversity Library for Multistage-Active Starting Points for Next-Generation Antimalarials” (ACS Infect Dis, 2020).

Structures are written as SMILES.

The nature of this series: Toxicity liver stage against HepG2, at 10uM. Format: cell-based. More on the design: test concentration 10 uM, cell line HepG2-A16-CD81EGFP. The conditions noted are these: human, HepG2-A16-CD81EGFP cells; read-out: INHIBITION
The gist of the method: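 Uninfected HepG2-A16-CD81EGFP cells, 3 × 10^3 per well, 1536-well, plated on prespotted compound at 10 μM final, parasite-free screening media added to match infected plates; puromycin 10 μM positive, DMSO 0.5% negative; run in parallel with 48 h PbLuc assay at 37 °C, 5% CO2; viability by CellTiter-Glo luminescence, normalized to controls.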
`CC(C)(C)c1cn(C[C@H]2CC3CCN2C[C@@H]3C(=O)NC2CC2)nn1` (stereo partly specified): the cytotoxicity at 10 µM turned out to be 9.46%.
In the case of `CC(=O)N1N=C(c2ccccc2)OC1C(=O)N(C)CCc1ccccc1` (stereo unspecified), the cytotoxicity at 10 µM came out at 3.54%.
Turning to `OC[C@@H]1[C@@H](c2ccccc2)CN2CCN(c3ccccn3)C[C@H]12`, the cytotoxicity at 10 µM is -0.53%.
As to `COc1ccc2nnc(CCCC(=O)Nc3nc4c(s3)CCC4)n2n1`, the cytotoxicity at 10 µM is -5.01%.
As to `O=C1CSC(C(F)(F)F)c2c(O)nn(C3CCCCC3)c2N1` (stereo unspecified), the cytotoxicity at 10 µM was -45.7%.
Turning to `COc1ccc(F)cc1S(=O)(=O)N1CCC(Oc2ccc(Cl)cn2)CC1`, the cytotoxicity at 10 µM was 8.05%.
On to `CN(CC1CC1)c1ccc2ccc(C(=O)NCCc3ccccc3)cn12`, for which the cytotoxicity at 10 µM was -1.83%.
Turning to `Cc1ccc(CNC(=O)C2c3c(ncn3C(C)C)CCN2S(C)(=O)=O)o1` (stereo unspecified), the cytotoxicity at 10 µM was -13.7%.
For `O=C(NC1CC1)c1nc2c(o1)CN(c1ncccn1)C2` the value was 0.718%; for `CN(C)C(=O)N1CC2(CCN(S(=O)(=O)C3CC3)CC2)c2ccccc21`, -110%; for `COCCn1ccc2c(cnc3nc(SC)nn32)c1=O`, -17.4%.
With `O=c1[nH]c2c(c(=O)n1C1CCCCC1)CCC2NCCc1ccccc1` (stereo unspecified), the cytotoxicity at 10 µM was -6.91%.
In the case of `Cc1cc(C(=O)NCC(C)C)nn1C`, the cytotoxicity at 10 µM is -0.971%.
As to `Cc1nn(C)c2cnn(Cc3ccc(C(=O)NCC4CC4)o3)c12`, the cytotoxicity at 10 µM amounted to 6.06%.
For `O=C(NC1CCS(=O)(=O)C1)c1cc(Sc2ncccn2)ccn1` (stereo unspecified) the value was 12%.
`Cc1ccccc1S(=O)(=O)N(C)[C@@H]1CC[C@@H](n2ccnc2C)[C@@H]1O`: the cytotoxicity at 10 µM was -1.07%.
On to `O=C(c1ccncc1)N1CCCC(C2=Nc3ccccc3S(=O)(=O)N2)C1` (stereo unspecified), for which the cytotoxicity at 10 µM was 4.26%.
The result for `O=C(NC1CCCN(c2ccccn2)C1)C1(c2ccccc2F)CC1` (stereo unspecified) reads 7.79%.
Consider `COCC(=O)N1CCOC(c2cccc(-c3cncnc3)n2)C1` (stereo unspecified), for which the cytotoxicity at 10 µM worked out at 0.109%.
The result for `Cc1ccccc1-c1cncc(C2CCN(CCO)CC2)n1` reads -1.61%.
For the compound `CC(=O)N1CCCCC1c1nc2c(c(NC3CCCC3)n1)CN(C)CC2` (stereo unspecified), the cytotoxicity at 10 µM was -13%.
Take `CN(CCC(=O)N1CCCC(Cc2cccnc2)C1)Cc1cccnc1` (stereo unspecified): the cytotoxicity at 10 µM was -9.41%.
`CC(=O)N1CCCCC1c1nc(N)ncc1-c1ccccc1` (stereo unspecified): the cytotoxicity at 10 µM was -0.233%.
`O=C(NCCCn1ccnc1)C1COCC(=O)N1Cc1ccccc1` (stereo unspecified): the cytotoxicity at 10 µM is 12.3%.
For the compound `Cc1ccc(C2CN(CCS(C)(=O)=O)CCO2)c(C)c1` (stereo unspecified), the cytotoxicity at 10 µM amounted to 3.03%.
Turning to `Clc1cc(Cl)cc(CN2CCC(NCc3cc[nH]n3)CC2)c1`, the cytotoxicity at 10 µM is 11.1%.
The result for `COCCCOc1ccc(C(=O)N(C)Cc2cccc(O)c2)cn1` reads -9.63%; that for `COc1cc(CNc2cc(-c3ccoc3C)nn2CCO)ccc1F`, -14.6%.
Turning to `Cc1cc(C(=O)NC(C)CC(=O)c2ccco2)[nH]n1` (stereo unspecified), the cytotoxicity at 10 µM is -8.17%.
Regarding `COc1ccc(CNC(Cn2cncn2)c2ccccc2)cc1C` (stereo unspecified), the cytotoxicity at 10 µM was -4.33%.
Regarding `CC(=O)Nc1ccc(CNCc2ccc(CS(C)(=O)=O)cc2)cc1`, the cytotoxicity at 10 µM stood at 4.67%.
For `Cc1nnc(NC(=O)NC2CCCc3c2cnn3CCO)s1` (stereo unspecified) the value was 6.66%; for `O=C(CCNS(=O)(=O)c1ccccc1F)NCc1ccoc1`, -16.5%.
Regarding `Cc1ncc2c(n1)CN(Cc1nc(C)c(C)o1)CC2`, the cytotoxicity at 10 µM was -4.32%.
As for `O=C(CCc1ccncc1)N1CCCC(N2CCNC2=O)C1` (stereo unspecified), the cytotoxicity at 10 µM is 2.71%.
Regarding `O=C(c1ccc(-n2ccnc2)nn1)N1CCCCC1Cn1cccn1` (stereo unspecified), the cytotoxicity at 10 µM was -4.49%.
As for `COc1ccc(CN2CCN(CCn3ccnc3)CC2)cc1F`, the cytotoxicity at 10 µM was -8.88%.
For `CC(C)Cn1cnnc1C1CCCN1C(=O)c1ccc(F)cc1F` (stereo unspecified) the value was -2.01%.
For the compound `NS(=O)(=O)CC1CCCN1CCOc1ccccc1F` (stereo unspecified), the cytotoxicity at 10 µM amounted to 3.98%.
Consider `CC(=O)N(C)c1nc(CN2CCN(c3nccs3)CC2)cs1`, for which the cytotoxicity at 10 µM is -12.5%.
For `O=C(Nc1cc(CSCCO)ccn1)c1ccc(Cl)o1`, the cytotoxicity at 10 µM is -7.76%.
On to `CCS(=O)(=O)NC(CCSC)C(=O)Nc1ccc(F)cc1` (stereo unspecified), for which the cytotoxicity at 10 µM is -6.6%.
As for `CCc1ccc(NC(=O)c2ncc(C(N)=O)cc2Cl)cc1F`, the cytotoxicity at 10 µM is -9.86%.
Consider `CCOCCN1CCN(CC(O)c2ccc(F)cc2)CC1` (stereo unspecified), for which the cytotoxicity at 10 µM is -8.92%.
For `CCc1nc(CN2CCCC2C(=O)NC2CC2)cs1` (stereo unspecified) the value was -4.63%; for `N#Cc1ccc(CN(CCF)Cc2cccc(F)c2)cc1`, -4.11%.
On to `COc1ccc(CN(C)CC(=O)c2ccc3[nH]c(=O)[nH]c3c2)cc1F`, for which the cytotoxicity at 10 µM came out at 8.51%.
Take `CCN(C(=O)C1Cc2cc(Cl)ccc2O1)C1CC1` (stereo unspecified): the cytotoxicity at 10 µM turned out to be 10.1%.
For `CCCc1nc(C(C)(C)NC(=O)c2ccnn2C)no1` the value was -10.5%; for `COc1ccccc1C(C)NC(=O)NCCC(=O)NC1CCCCC1` (stereo unspecified), 0.0119%.
For `O=C(c1cscn1)N1CCc2ncc(Cn3cncn3)n2CC1` the value was -68.9%; for `O=C(c1ccnnc1)N1CCc2ncnc(C3CCOC3)c2CC1` (stereo unspecified), -77.5%.
For `Cc1cccc(COC[C@]23COC[C@H]2CN(c2ncccn2)C3)n1` the value was -76.2%; for `CC(=O)N1CCn2cc(CNC(=O)c3cccn3C)nc2C1`, 1.88%; for `CN(Cc1ccccn1)C1COC2(CCN(Cc3cccnc3)CC2)C1` (stereo unspecified), -1.42%.
For the compound `Cc1ccc(CN2CCCn3c(nc(Cn4cncn4)cc3=O)C2)s1`, the cytotoxicity at 10 µM was -1.6%.
Take `CN(C)CC(=O)Nc1ccc(C(=O)N(C)CCc2cn[nH]c2)cc1`: the cytotoxicity at 10 µM amounted to 2.2%.
As for `Nc1cc(C(=O)N2CCC(Oc3cccc(C(F)(F)F)c3)CC2)ccn1`, the cytotoxicity at 10 µM is -7.03%.
Turning to `Cc1ccc(OCC(=O)N2CCOCC(O)(CN3CCCC3)C2)cc1C` (stereo unspecified), the cytotoxicity at 10 µM was -4.05%.
For `CCn1ccnc1CN(C)Cc1nc(Cc2cccc(F)c2)no1` the value was -4.44%; for `Cc1nc(CN2C[C@@H](NS(=O)(=O)N(C)C)[C@H](C(C)C)C2)cs1`, -6.04%; for `Cc1cc(C)nc(CCNc2nccc(CCC(F)(F)F)n2)n1`, -114%.
As for `Cc1ccc(CN2CCOCS2(=O)=O)cc1F`, the cytotoxicity at 10 µM was determined as 9.52%.
Consider `CC(C)(C)CN1CCC(c2nnc(Cn3ccnc3)n2C2CC2)CC1`, for which the cytotoxicity at 10 µM is -5.02%.
With `Cn1cc(CN(CC2(O)CNCCOC2)C2CCCCC2)cn1` (stereo unspecified), the cytotoxicity at 10 µM was 3.09%.
The result for `CC(Cn1ccnc1)NC1CCN(Cc2cccc(O)c2)CC1` (stereo unspecified) reads -4.21%.
The result for `CC(C)n1cnnc1CN(C)C(=O)c1cnn2ccccc12` reads 1.31%.
On to `CCOC(=O)N1CCN(C(=O)c2ccc3ccn(C)c3c2)CC1`, for which the cytotoxicity at 10 µM is -6.57%.
As to `CN1CCN(C[C@@H]2CN(C(=O)c3ccccc3C#N)C[C@@H]2CO)CC1`, the cytotoxicity at 10 µM was -24.7%.
For `CCN(CC)C(=O)c1c(Cl)cnn1CC` the value was -12.3%; for `CS(=O)(=O)N1CCC(C(=O)NC(Cc2ccsc2)c2nccs2)CC1` (stereo unspecified), 4.04%; for `Cc1ccccc1-c1cncc(C2CCN(C)CC2)n1`, -6.13%.
Turning to `Cc1cccc(CN2CCC(N(C)Cc3nnc(C4CC4)n3C)C2)c1` (stereo unspecified), the cytotoxicity at 10 µM is -6.04%.
Consider `Cc1cc(OCC(=O)NS(=O)(=O)c2cccnc2)ccc1Cl`, for which the cytotoxicity at 10 µM amounted to 0.544%.
Consider `COc1cc(Cl)ccc1C(=O)N1CCCC(c2cc(C)[nH]n2)C1` (stereo unspecified), for which the cytotoxicity at 10 µM was found to be 72.5%.
Regarding `Cc1oc(C(=O)O)cc1S(=O)(=O)Nc1cc(Cl)ccc1F`, the cytotoxicity at 10 µM was -12%.
Regarding `CCc1nc(CN2CCCN(C(=O)c3cnc[nH]3)CC2)cs1`, the cytotoxicity at 10 µM is -9.39%.
For `Cc1cc(C)n(CC2CCCN2C(=O)c2cccc3[nH]ncc23)n1` (stereo unspecified), the cytotoxicity at 10 µM was -5.55%.
For `CN(C(=O)NCCCN1CCCC1)C1CCN(c2ccccc2)C1=O` (stereo unspecified) the value was 0.864%.
For the compound `Cc1ccc(CN(Cc2[nH]cnc2C)C2CC(C)(C)NC(C)(C)C2)o1`, the cytotoxicity at 10 µM was -3.3%.
`CC(C)NC(=O)C1CN(Cc2ccsc2)Cc2ccnn2C1` (stereo unspecified): the cytotoxicity at 10 µM was -5.03%.
In the case of `NC(=O)N1CC[C@H](O)[C@@H]1Cc1cccnc1`, the cytotoxicity at 10 µM came out at 1.72%.
Consider `c1ccc(CN2C[C@@H]3OCCN(c4ncccn4)[C@@H]3C2)nc1`, for which the cytotoxicity at 10 µM came to 3.86%.
In the case of `CCN(CC)Cc1cn2c(n1)CN(C(=O)c1cc(C)on1)CC2`, the cytotoxicity at 10 µM is 6.17%.
Turning to `Cc1cc(CN2CC[C@H]3[C@H]2CCN3CC(=O)N(C)C)oc1C`, the cytotoxicity at 10 µM is -5.6%.
Consider `c1cc(CN2CCO[C@H]3[C@H](OCCN4CCCC4)CC[C@@H]32)ccn1`, for which the cytotoxicity at 10 µM was -1.95%.
Regarding `COCCN1CCC2(CCN(Cc3ccc(OC)cc3)CC2)C1=O`, the cytotoxicity at 10 µM is 2.88%.
As to `CN(Cc1ccco1)[C@@H]1CN(CC2CCOCC2)C[C@@H]2CCCO[C@@H]21`, the cytotoxicity at 10 µM was -71.1%.
As for `O=C1CO[C@@H]2CN(Cc3cccs3)C[C@H]2N1Cc1cccnc1`, the cytotoxicity at 10 µM is -77.6%.
In the case of `CCCN1CCC[C@]2(CCC(=O)N2Cc2ccncc2)[C@H]1CC`, the cytotoxicity at 10 µM is -1.16%.
`Cn1ccnc1CN1CCCC2(CCN(CC3CCCO3)CC2)C1` (stereo unspecified): the cytotoxicity at 10 µM is -76.7%.
Regarding `CCS(=O)(=O)N1CCN(Cc2cccnc2)c2nc(C)ccc2C1`, the cytotoxicity at 10 µM was -70.3%.
For `COCCCNC(=O)c1cc(-c2cnc(N3CCOCC3)nc2)cn1C`, the cytotoxicity at 10 µM was -69.8%.
For `CN(Cc1cccs1)C1CCC[C@@H]2CN(C(=O)c3cnccn3)C[C@H]12` (stereo partly specified) the value was 16.7%.
As to `CCN(C)c1ncnc2c1CCN(Cc1ccncc1)CC2`, the cytotoxicity at 10 µM is -10.7%.
Take `Cc1cnn(CCC(=O)N2C[C@@H]3CC[C@H]2CN(CC(=O)N(C)C)C3)c1`: the cytotoxicity at 10 µM was -10%.
